Results reported in ChEMBL document CHEMBL2429816, “Synthesis and binding affinity of new 1,4-disubstituted triazoles as potential dopamine D(3) receptor ligands” (Bioorg Med Chem Lett, 2013).

Assays:
[1] = molecular target: Dopamine receptors; D3 & D4 (Homo sapiens) (UniProt P35462+P21917); test: Selectivity ratio of Ki for cloned human dopamine D4 receptor to Ki for cloned human dopamine D3 receptor
D(4) dopamine receptor = molecular target: T1, D(4) dopamine receptor (Homo sapiens, UniProt P21917); test: Displacement of [3H]-spiperone from cloned human dopamine D4 receptor
T1 sequence (P21917 whole entry): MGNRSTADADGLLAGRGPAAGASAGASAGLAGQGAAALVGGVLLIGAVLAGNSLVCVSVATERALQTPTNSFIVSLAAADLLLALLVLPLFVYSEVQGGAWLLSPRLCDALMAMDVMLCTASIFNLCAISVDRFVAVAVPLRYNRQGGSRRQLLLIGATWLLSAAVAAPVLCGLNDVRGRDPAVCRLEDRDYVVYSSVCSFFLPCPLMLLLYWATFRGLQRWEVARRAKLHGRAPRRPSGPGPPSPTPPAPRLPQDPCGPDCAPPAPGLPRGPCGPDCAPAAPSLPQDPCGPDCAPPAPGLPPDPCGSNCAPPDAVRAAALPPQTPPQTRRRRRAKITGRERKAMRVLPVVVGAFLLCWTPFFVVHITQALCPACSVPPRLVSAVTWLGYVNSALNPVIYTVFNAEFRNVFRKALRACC
How it was run: (§1)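 Competition binding at human receptor subtypes by the group's earlier procedure. Ki was calculated from displacement data by the Cheng–Prusoff equation.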

Homo sapiens [2] = species: Homo sapiens; test: Selectivity ratio of Ki for cloned human dopamine D2 receptor to Ki for cloned human dopamine D3 receptor
D(3) dopamine receptor [3] = molecular target: T2, D(3) dopamine receptor (Homo sapiens, UniProt P35462); test: Displacement of [3H]-spiperone from cloned human dopamine D3 receptor; how it was run: as §1
T2 sequence (P35462 whole entry): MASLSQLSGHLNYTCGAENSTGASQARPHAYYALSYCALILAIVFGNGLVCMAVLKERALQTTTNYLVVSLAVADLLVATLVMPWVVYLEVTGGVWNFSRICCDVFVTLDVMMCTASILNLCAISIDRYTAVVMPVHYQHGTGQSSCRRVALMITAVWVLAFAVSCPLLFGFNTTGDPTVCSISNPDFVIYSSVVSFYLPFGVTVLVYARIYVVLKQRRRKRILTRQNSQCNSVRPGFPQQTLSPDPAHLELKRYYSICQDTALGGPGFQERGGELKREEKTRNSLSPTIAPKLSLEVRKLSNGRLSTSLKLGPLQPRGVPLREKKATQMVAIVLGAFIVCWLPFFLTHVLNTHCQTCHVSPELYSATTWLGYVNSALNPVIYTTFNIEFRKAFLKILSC

[4] = molecular target: D(1A) dopamine receptor (Homo sapiens) (UniProt P21728); test: Displacement of [3H]-SCH23390 from cloned human dopamine D1 receptor at 1 uM relative to control
Chain of D(1A) dopamine receptor (Homo sapiens) (P21728 whole entry): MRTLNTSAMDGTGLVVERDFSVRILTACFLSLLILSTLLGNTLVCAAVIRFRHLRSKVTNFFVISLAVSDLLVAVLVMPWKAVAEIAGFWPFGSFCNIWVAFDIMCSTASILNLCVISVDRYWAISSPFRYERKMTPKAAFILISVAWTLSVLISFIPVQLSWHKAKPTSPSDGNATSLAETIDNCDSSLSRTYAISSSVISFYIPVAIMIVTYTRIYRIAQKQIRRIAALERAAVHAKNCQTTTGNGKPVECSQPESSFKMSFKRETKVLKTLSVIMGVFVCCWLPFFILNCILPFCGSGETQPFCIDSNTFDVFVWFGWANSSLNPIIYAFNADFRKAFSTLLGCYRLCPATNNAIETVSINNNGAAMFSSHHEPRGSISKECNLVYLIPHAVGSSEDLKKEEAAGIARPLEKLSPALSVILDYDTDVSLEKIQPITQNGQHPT
How it was run: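 Competition binding at the human D1 receptor. Compounds with little affinity are reported as percent inhibition at the highest concentration tested.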

D(2) dopamine receptor = D(2) dopamine receptor (Homo sapiens, UniProt P14416); test: Displacement of [3H]-spiperone from cloned human dopamine D2 receptor; how it was run: as §1
Chain of D(2) dopamine receptor (P14416 whole entry): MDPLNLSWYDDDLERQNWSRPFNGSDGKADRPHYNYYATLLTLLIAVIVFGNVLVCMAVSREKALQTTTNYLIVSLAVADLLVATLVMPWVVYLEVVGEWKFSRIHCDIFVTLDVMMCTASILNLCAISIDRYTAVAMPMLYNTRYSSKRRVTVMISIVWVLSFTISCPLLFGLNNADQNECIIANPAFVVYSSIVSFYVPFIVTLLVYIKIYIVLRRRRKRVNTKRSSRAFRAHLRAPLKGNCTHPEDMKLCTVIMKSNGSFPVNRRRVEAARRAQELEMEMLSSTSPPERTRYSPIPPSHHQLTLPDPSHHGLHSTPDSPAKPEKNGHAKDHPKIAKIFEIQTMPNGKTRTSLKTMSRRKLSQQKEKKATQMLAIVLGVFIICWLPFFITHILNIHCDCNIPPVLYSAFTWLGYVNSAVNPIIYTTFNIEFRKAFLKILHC

D(3) dopamine receptor [5] = molecular target: D(3) dopamine receptor (Rattus norvegicus, UniProt P19020); test: Displacement of [3H]spiperone from rat dopamine D3 receptor expressed in sf9 cells after 60 mins
Chain of D(3) dopamine receptor (Rattus norvegicus, UniProt P19020) (P19020 whole entry): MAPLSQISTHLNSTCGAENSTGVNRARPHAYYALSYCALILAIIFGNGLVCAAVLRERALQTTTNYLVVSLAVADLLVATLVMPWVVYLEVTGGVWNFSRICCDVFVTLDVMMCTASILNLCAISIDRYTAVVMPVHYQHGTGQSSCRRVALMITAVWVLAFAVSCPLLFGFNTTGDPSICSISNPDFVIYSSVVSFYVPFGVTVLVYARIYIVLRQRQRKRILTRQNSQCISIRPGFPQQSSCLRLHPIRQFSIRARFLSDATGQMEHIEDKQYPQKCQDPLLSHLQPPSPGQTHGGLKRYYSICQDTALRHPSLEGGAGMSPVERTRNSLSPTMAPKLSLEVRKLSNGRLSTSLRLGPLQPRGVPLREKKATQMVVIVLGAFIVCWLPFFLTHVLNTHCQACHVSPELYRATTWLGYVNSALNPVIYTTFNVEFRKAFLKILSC

[6] = molecular target: Dopamine receptor D2 and D3 (Rattus norvegicus) (UniProt P19020+P61169); test: Selectivity ratio of Ki for rat dopamine D2 receptor to Ki for rat dopamine D3 receptor
Chain of Dopamine receptor D2 and D3 (Rattus norvegicus) (P19020 whole entry, looked up): as the sequence (P19020 whole entry) above
Chain of Dopamine receptor D2 and D3 (Rattus norvegicus) (P61169 whole entry, looked up): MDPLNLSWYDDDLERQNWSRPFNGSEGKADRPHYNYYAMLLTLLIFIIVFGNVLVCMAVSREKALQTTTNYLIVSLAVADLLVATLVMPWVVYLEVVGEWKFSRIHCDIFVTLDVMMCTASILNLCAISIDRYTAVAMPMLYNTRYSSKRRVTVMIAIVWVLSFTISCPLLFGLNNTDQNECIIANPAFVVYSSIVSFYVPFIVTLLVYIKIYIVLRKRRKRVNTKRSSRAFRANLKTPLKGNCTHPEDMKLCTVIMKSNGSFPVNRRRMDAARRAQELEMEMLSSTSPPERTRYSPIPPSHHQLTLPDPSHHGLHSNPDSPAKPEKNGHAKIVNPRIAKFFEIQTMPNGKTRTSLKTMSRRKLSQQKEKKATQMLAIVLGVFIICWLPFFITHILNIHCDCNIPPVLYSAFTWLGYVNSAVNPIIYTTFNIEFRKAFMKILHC

Homo sapiens [7] = species: Homo sapiens; test: Selectivity ratio of Ki for dopamine D2 receptor (unknown origin) to Ki for dopamine D3 receptor (unknown origin)
How it was run: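 Radioligand competition binding at human D2 and D3 receptors. Ki was derived from displacement data using the Cheng–Prusoff equation. The selectivity value is the D2 Ki divided by the D3 Ki.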

D(3) dopamine receptor [8] = molecular target: T2, D(3) dopamine receptor; test: Antagonist activity at human dopamine D3 receptor assessed as [35S]GTPgammaS binding preincubated for 15 mins followed by [35S]GTPgammaS addition measured after 40 mins; assay type: functional

Chain of Dopamine receptors; D3 & D4 (Homo sapiens) (P35462 whole entry, looked up, one chain of several): as the sequence (P35462 whole entry) above

Structure (SMILES)	Ratio Ki [1]	Ki (D(4) dopamine receptor)	Ratio Ki (Homo sapiens [2])	Ki (D(3) dopamine receptor [3])	inhibition [4]	Ki (D(2) dopamine receptor)	Ki (D(3) dopamine receptor [5])	Ratio Ki [6]	Ratio Ki (Homo sapiens [7])	Kb (D(3) dopamine receptor [8])
COc1ccccc1N1CCN(CCCCn2cc(-c3cccnc3)nn2)CC1	14.3	1900 nM	1.4	132 nM	40.9%	181 nM				
COc1ccccc1N1CCN(CCCCn2cc(-c3ccc(Br)cc3)nn2)CC1	3.5	387 nM	2	111 nM	44.3%	227 nM				
NC(=O)c1cccc(N2CCN(CCCCNC(=O)c3ccc(Br)cc3)CC2)c1							1.6 nM	1800		
COc1ccccc1N1CCN(CCCCn2cc(-c3ccc(-c4cnco4)cc3)nn2)CC1	3.2	426 nM	1	135 nM	50%	137 nM				
CCCN[C@H]1CCc2nc(N)sc2C1 [PRAMIPEXOLE]									72	
COc1ccccc1N1CCN(CCCCn2cc(-c3ccc(N)cc3)nn2)CC1	197	532 nM	73.6	2.7 nM	38.4%	199 nM				1.4 nM
COc1ccc(-c2cn(CCCCN3CCN(c4ccccc4OC)CC3)nn2)cc1	9.8	395 nM	5.3	40.1 nM	44.3%	212 nM				
COc1ccccc1N1CCN(CCCCn2cc(-c3ccccc3)nn2)CC1	7.9	639 nM	2.8	81.2 nM	39.4%	228 nM				
